Compound activity as filed in PubChem BioAssay.
This excerpt belongs to a sample that is enriched for hits.
D1 mod – allosteric modulators of human D1 dopamine receptor; HEK293 D1, CRE-luciferase, dopamine EC30 potentiation; actives deviate in either direction; B-score at 10 µM; 58,000 compounds, 5.9% hits; AID 641; P21728;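 active = luminescence count or its row- and column-corrected plate score outside the 99.7% band of the plate's sample wells, on either side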
Target sequence (P21728 whole entry, looked up): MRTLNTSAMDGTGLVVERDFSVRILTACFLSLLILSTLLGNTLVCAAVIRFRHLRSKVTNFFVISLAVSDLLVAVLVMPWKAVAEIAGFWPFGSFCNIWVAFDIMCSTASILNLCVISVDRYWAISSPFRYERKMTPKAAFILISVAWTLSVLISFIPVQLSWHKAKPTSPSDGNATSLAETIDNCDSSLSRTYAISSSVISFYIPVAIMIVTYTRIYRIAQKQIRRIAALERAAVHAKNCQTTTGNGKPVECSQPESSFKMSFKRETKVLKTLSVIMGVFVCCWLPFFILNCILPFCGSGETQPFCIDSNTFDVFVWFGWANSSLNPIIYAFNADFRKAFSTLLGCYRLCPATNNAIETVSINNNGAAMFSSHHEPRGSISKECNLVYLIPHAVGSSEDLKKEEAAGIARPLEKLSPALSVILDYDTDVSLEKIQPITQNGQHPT
WNV protease inh – WNV NS2B-NS3 proteinase inhibition; WNV NS2B-NS3 protease, fluorogenic substrate Ex360/Em465; stronger effect = lower value; z-score (test concentration not listed); 65,000 compounds, 0.18% hits; in the data active = z-score below about -3
DAT uptake mod – modulates human dopamine transporter uptake under cocaine; AID 449768; LLC-PK1 hDAT cells, [14C]-dopamine uptake with cocaine IC80; actives deviate in either direction; B-score at 10 µM; Q01959; 110,000 compounds, 1.3% hits;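 active = Z score or B-score, a plate-position-corrected score, falls beyond the plate's 99.7% confidence bounds, in either direction; inactive = both scores lie inside the 99.7% bounds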;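 note: scored against the spread of the other compound wells on the same plate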
AP complement – alternative pathway complement inhibition, orthogonal assay; inhibition, % at 5 µM; Human serum alternative complement pathway, LPS-coated ELISA, C3 deposition; tested in compound mixtures; 62,000 compounds, 0.08% hits;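 active = inhibition above 30% in each of the two pooled mixtures holding the compound, so the lower value exceeds 30%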;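 note: 0% = serum in Mg-EGTA without compound and 100% = EDTA serum blank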
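Medium: diluted human serum in Mg2+-EGTA GVB++. Assay system: human serum complement alternative pathway, C3 deposition onto LPS. Also added: Plate-bound LPS. Technique: Anti-C3 ELISA, OD 450 nm. Measure: percent inhibition. Incubation: 1 h at 37 °C. Dosing: 5 µM each compound, pools of ten, 50 µM per pool.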
D1 PAM confirm – confirmation of human D1 dopamine receptor allosteric modulators; shares compounds with D1 mod; HEK293 D1 CRE-luciferase, dopamine EC30 potentiation; stronger effect = higher value; luminescence at 10 µM; 2,200 compounds, 88% hits; AID 642;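 active = luminescence in either of two replicates above the same-plate mean plus 3 SD of the low-dose dopamine control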
D1 ag no DA – activates D1 CRE-luciferase signal without dopamine present; shares compounds with D1 mod; HEK293 D1 CRE-luciferase, luminescence, no dopamine; stronger effect = higher value; luminescence at 10 µM; 1,900 compounds, 0.8% hits; AID 646; in the data active = luminescence above about 3900
Isoprot counter – isoproterenol response counter-screen activity for D1 modulators | shares compounds with D1 mod | HEK293 D1 CRE-luciferase, isoproterenol EC30 counter-screen; stronger effect = higher value | luminescence at 10 µM | 2,200 compounds, 63% hits | AID 647;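 active = luminescence in either replicate above plate mean of wells with a partly effective reference agonist dose plus 3 SD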;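 note: isoproterenol raises cAMP through native beta-adrenoceptor Gs so signal bypasses D1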
Numbers without * were called inactive; . = not tested or not shown.

SMILES	D1 mod	WNV protease inh	DAT uptake mod	AP complement	D1 PAM confirm	D1 ag no DA	Isoprot counter
O=c1c(/C=N/O)c(Nc2ccccc2)nc2ccccn12	4.2*	1.5	-1.1	11	9580*	1768	3320*
COC(=O)c1ccccc1NC(=O)C1CCN(S(=O)(=O)c2cc(C)ccc2OC)CC1	17*	1.1	1.9	1	16104*	1660	4268*
CCc1c(C)[nH]c2nc3ccccc3n2c1=O	.	.	-0.0071	.	.	.	.
Cc1c2c(nc3c(C(=O)NC4CCCCC4C)cnn13)CCCC2 (stereo unspecified)	8.2*	-0.25	.	4	10904*	.	5444*
CCCCOc1ccc(/C=c2\sc3ncnn3c2=O)cc1	2.7*	-0.43	-0.63	24	11772*	2228	3132*
CCOC(=O)c1c(NC(C)=O)sc2c1C1CCN2CC1	.	.	1.3	.	.	.	.
CC(=O)Nc1ccc(C2NC(=O)c3ccccc3O2)cc1 (stereo unspecified)	3.1*	1.2	-0.018	-1	4184	1712	2296
CC(C)c1nnc(NC(=O)CCC(=O)NCc2cccs2)s1	.	.	0.88	.	.	.	.
COc1ccc(N(C(=O)c2ccco2)S(=O)(=O)c2cccs2)cc1	7.5*	-0.08	0.0093	-22	14396*	1668	4772*
CCC(=O)Nc1nc(N)n(-c2ccccc2)n1	.	.	-0.88	.	.	.	.
CC(=O)c1cc(C#N)c(SCc2ccncc2)nc1C	5.6*	0.34	-0.16	.	8540*	1916	3256
NC1=NC2(CCCCC2)N(c2cccc(Cl)c2)C(N)=N1	.	.	-0.62	.	.	.	.
CC(C)=CCc1cc2c(=O)c3c(O)c4c(cc3oc2c(O)c1O)OC(C)C4(C)C (stereo unspecified)	.	.	1.5	.	.	.	.
CCCCNc1oc(-c2ccc(OC)cc2)nc1S(=O)(=O)c1ccccc1	.	.	0.00041	.	.	.	.
CCC(=O)N1c2ccc(S(=O)(=O)CCC(=O)N3CCn4c3nc3ccccc34)cc2CC1C (stereo unspecified)	3.9*	1.2	-1.6	13	12244*	1788	3500*
N#Cc1nc(-c2cccs2)oc1NCC1CCCO1 (stereo unspecified)	13*	2.3	-0.24	5	18624*	.	2376
Cc1c(C(=O)Nc2nccs2)sc2nc(-c3cccs3)cc(C(F)(F)F)c12	.	.	0.094	.	.	.	.
Cc1cc(N2CCCCCC2)nc2ccc(F)cc12	.	.	0.42	.	.	.	.
CCOc1ccc(-c2nc(-c3cccnc3)no2)cc1OCC	.	.	0.5	.	.	.	.
COc1ccc(-c2noc(CCC(=O)NCCCN3CCC(C)CC3)n2)cc1	0.28	-0.88	-1.8	13	.	.	.
COc1ccc(CCN2C(=O)C(O)=C(C(C)=O)C2c2ccccc2OC)cc1OC (stereo unspecified)	.	.	-0.27	.	.	.	.
COc1ccc(Cc2nnc(-c3cccc(C)c3)o2)cc1OC	4.3*	0.18	0.32	11	13948*	1620	4072*
COC(=O)c1cc2sc(Cl)cc2n1CC(=O)NCCC(C)C	.	.	1.5	.	.	.	.
CC(C)COc1cc(=O)[nH]c(SCC(C)C)n1	18*	-0.74	0.74	12	26448*	1948	6352*
COc1ccc(C(=O)OCCNC(=O)c2c(Cl)nc3ccccn23)cc1	5.1*	0.85	2.3	1	13996*	1764	3784*
Cc1cc(NC(=O)c2ccccc2Oc2ccccc2)no1	6.2*	-0.98	-0.035	14	9100*	1632	3488
CCC(=O)Nc1ccc(-c2nc(-c3ccccc3)n(CC(=O)N3CCCCC3)n2)cc1	.	0.02	0.35	10	.	.	.
O=C(O)CSc1nnc(-c2ccc3c(c2)OCO3)o1	.	.	0.28	.	.	.	.
